# Experimental data published in article PMC11520665 (Critical Care, 2024).
# Assay: Safety: treatment-emergent adverse events
# Format: in vivo, patients (adults)
# Details: safety population
# Outline: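 Post-hoc pooled data from two randomised, double-blind, double-dummy trials. The safety population was adults in the ICU at randomisation who received ≥1 dose. Dosing was IV test compound weekly (400 mg Day 1, 200 mg Day 8, optional later 200 mg) or IV comparator echinocandin daily (70 mg Day 1, then 50 mg/day). TEAEs ran from dosing to follow-up, coded MedDRA 23.0, graded mild/moderate/severe, and summarised descriptively.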
# [1] = ICU at randomisation, n=46 rezafungin, n=67 caspofungin
# [2] = ICU at randomisation, number of events per severity
substance,measurement,setting,value
Caspofungin,"TEAE: Abdominal abscess, patients",[1],4 (6.0) n (%)
same,"TEAE: Abdominal pain, patients",[1],4 (6.0) n (%)
same,"TEAE: Acidosis, patients",[1],4 (6.0) n (%)
same,"TEAE: Acute kidney injury, patients",[1],4 (6.0) n (%)
same,"TEAE: Anaemia, patients",[1],7 (10.4) n (%)
same,"TEAE: Atrial fibrillation, patients",[1],3 (4.5) n (%)
same,"TEAE: Bradycardia, patients",[1],5 (7.5) n (%)
same,"TEAE: Constipation, patients",[1],4 (6.0) n (%)
same,"TEAE: Decubitus ulcer, patients",[1],5 (7.5) n (%)
same,"TEAE: Deep vein thrombosis, patients",[1],4 (6.0) n (%)
same,"TEAE: Diarrhoea, patients",[1],7 (10.4) n (%)
same,"TEAE: Dyspnoea, patients",[1],4 (6.0) n (%)
same,"TEAE: Fluid overload, patients",[1],2 (3.0) n (%)
same,"TEAE: Hyperkalaemia, patients",[1],5 (7.5) n (%)
same,"TEAE: Hypertension, patients",[1],3 (4.5) n (%)
same,"TEAE: Hypokalaemia, patients",[1],10 (14.9) n (%)
same,"TEAE: Hypotension, patients",[1],6 (9.0) n (%)
same,"TEAE: Insomnia, patients",[1],2 (3.0) n (%)
same,"TEAE: Multiple organ dysfunction syndrome, patients",[1],3 (4.5) n (%)
same,"TEAE: Nausea, patients",[1],4 (6.0) n (%)
same,"TEAE: Peripheral oedema, patients",[1],2 (3.0) n (%)
same,"TEAE: Pleural effusion, patients",[1],4 (6.0) n (%)
same,"TEAE: Pneumonia, patients",[1],2 (3.0) n (%)
same,"TEAE: Pneumothorax, patients",[1],4 (6.0) n (%)
same,"TEAE: Pyrexia, patients",[1],6 (9.0) n (%)
same,"TEAE: Respiratory failure, patients",[1],4 (6.0) n (%)
same,"TEAE: Sepsis, patients",[1],3 (4.5) n (%)
same,"TEAE: Septic shock, patients",[1],7 (10.4) n (%)
same,"TEAE: Vomiting, patients",[1],3 (4.5) n (%)
same,≥ 1 TEAE,[1],54 (80.6) n (%)
same,≥ 1 TEAE leading to study/drug discontinuation,[1],20 (29.9) n (%)
same,≥ 1 serious TEAE,[1],38 (56.7) n (%)
same,≥ 1 study drug-related TEAE,[1],11 (16.4) n (%)
same,≥ 1 study drug-related TEAE leading to study/drug discontinuation,[1],2 (3.0) n (%)
same,≥ 1 study drug-related serious TEAE,[1],4 (6.0) n (%)
same,"TEAE: Abdominal abscess, event severity (n): mild/moderate/severe",[2],0/0/4
same,"TEAE: Abdominal pain, event severity (n): mild/moderate/severe",[2],3/0/1
same,"TEAE: Acidosis, event severity (n): mild/moderate/severe",[2],2/2/0
same,"TEAE: Acute kidney injury, event severity (n): mild/moderate/severe",[2],1/1/2
same,"TEAE: Anaemia, event severity (n): mild/moderate/severe",[2],3/4/0
same,"TEAE: Atrial fibrillation, event severity (n): mild/moderate/severe",[2],1/2/0
same,"TEAE: Bradycardia, event severity (n): mild/moderate/severe",[2],2/3/0
same,"TEAE: Constipation, event severity (n): mild/moderate/severe",[2],3/1/0
same,"TEAE: Decubitus ulcer, event severity (n): mild/moderate/severe",[2],2/2/1
same,"TEAE: Deep vein thrombosis, event severity (n): mild/moderate/severe",[2],1/3/0
same,"TEAE: Diarrhoea, event severity (n): mild/moderate/severe",[2],4/3/0
same,"TEAE: Dyspnoea, event severity (n): mild/moderate/severe",[2],1/2/1
same,"TEAE: Fluid overload, event severity (n): mild/moderate/severe",[2],1/1/0
same,"TEAE: Hyperkalaemia, event severity (n): mild/moderate/severe",[2],2/2/1
same,"TEAE: Hypertension, event severity (n): mild/moderate/severe",[2],2/0/1
same,"TEAE: Hypokalaemia, event severity (n): mild/moderate/severe",[2],8/2/0
same,"TEAE: Hypotension, event severity (n): mild/moderate/severe",[2],3/3/1
same,"TEAE: Insomnia, event severity (n): mild/moderate/severe",[2],1/1/0
same,"TEAE: Multiple organ dysfunction syndrome, event severity (n): mild/moderate/severe",[2],0/0/3
same,"TEAE: Nausea, event severity (n): mild/moderate/severe",[2],1/3/0
same,"TEAE: Peripheral oedema, event severity (n): mild/moderate/severe",[2],1/1/0
same,"TEAE: Pleural effusion, event severity (n): mild/moderate/severe",[2],1/3/0
same,"TEAE: Pneumonia, event severity (n): mild/moderate/severe",[2],1/1/0
same,"TEAE: Pneumothorax, event severity (n): mild/moderate/severe",[2],1/3/0
same,"TEAE: Pyrexia, event severity (n): mild/moderate/severe",[2],5/1/0
same,"TEAE: Respiratory failure, event severity (n): mild/moderate/severe",[2],0/0/4
same,"TEAE: Sepsis, event severity (n): mild/moderate/severe",[2],0/0/3
same,"TEAE: Septic shock, event severity (n): mild/moderate/severe",[2],0/0/7
same,"TEAE: Vomiting, event severity (n): mild/moderate/severe",[2],2/1/0
same,"Study drug-related serious TEAEs, events",each event n = 1,"ventricular tachycardia, rectal haemorrhage, hypertransaminasaemia, and anaphylactic shock"
same,"Study drug-related TEAEs that led to study discontinuation, events",two patients,ventricular tachycardia and anaphylactic shock
